Reference: ChEMBL document CHEMBL4813962, “Design, synthesis and biological evaluation of sulfamoylphenyl-quinazoline derivatives as potential EGFR/CAIX dual inhibitors” (Eur J Med Chem, 2021)
The source made the active and inactive calls. The calls are words filed in the database; no cut-off is given here.

How the values were obtained:
[1] = tested on: NCI-H1975; experiment: Induction of apoptosis in human NCI-H1975 cells assessed as late apoptotic cells at 5 uM incubated for 24 hrs by annexin V-FITC and propidium iodide based flow cytometry analysis (reference value: 4.98 %); type: functional
[2] = tested on: NCI-H1975; experiment: Induction of cell cycle arrest in human NCI-H1975 cells assessed as S phase at 2 uM incubated for 24 hrs by propidium iodide based flow cytometry analysis (reference value: 24.50 %); type: functional
[3] = tested on: NCI-H1975; experiment: Induction of cell cycle arrest in human NCI-H1975 cells assessed as G1 phase at 2 uM incubated for 24 hrs by propidium iodide based flow cytometry analysis (reference value: 60.76 %); type: functional
[4] = tested on: A549; experiment: cells; type: functional, cell-based; settings: Homo sapiens, A549, 72 h
[5] = target: T1, Epidermal growth factor receptor (Homo sapiens, UniProt P00533)
T1 sequence (P00533 whole entry): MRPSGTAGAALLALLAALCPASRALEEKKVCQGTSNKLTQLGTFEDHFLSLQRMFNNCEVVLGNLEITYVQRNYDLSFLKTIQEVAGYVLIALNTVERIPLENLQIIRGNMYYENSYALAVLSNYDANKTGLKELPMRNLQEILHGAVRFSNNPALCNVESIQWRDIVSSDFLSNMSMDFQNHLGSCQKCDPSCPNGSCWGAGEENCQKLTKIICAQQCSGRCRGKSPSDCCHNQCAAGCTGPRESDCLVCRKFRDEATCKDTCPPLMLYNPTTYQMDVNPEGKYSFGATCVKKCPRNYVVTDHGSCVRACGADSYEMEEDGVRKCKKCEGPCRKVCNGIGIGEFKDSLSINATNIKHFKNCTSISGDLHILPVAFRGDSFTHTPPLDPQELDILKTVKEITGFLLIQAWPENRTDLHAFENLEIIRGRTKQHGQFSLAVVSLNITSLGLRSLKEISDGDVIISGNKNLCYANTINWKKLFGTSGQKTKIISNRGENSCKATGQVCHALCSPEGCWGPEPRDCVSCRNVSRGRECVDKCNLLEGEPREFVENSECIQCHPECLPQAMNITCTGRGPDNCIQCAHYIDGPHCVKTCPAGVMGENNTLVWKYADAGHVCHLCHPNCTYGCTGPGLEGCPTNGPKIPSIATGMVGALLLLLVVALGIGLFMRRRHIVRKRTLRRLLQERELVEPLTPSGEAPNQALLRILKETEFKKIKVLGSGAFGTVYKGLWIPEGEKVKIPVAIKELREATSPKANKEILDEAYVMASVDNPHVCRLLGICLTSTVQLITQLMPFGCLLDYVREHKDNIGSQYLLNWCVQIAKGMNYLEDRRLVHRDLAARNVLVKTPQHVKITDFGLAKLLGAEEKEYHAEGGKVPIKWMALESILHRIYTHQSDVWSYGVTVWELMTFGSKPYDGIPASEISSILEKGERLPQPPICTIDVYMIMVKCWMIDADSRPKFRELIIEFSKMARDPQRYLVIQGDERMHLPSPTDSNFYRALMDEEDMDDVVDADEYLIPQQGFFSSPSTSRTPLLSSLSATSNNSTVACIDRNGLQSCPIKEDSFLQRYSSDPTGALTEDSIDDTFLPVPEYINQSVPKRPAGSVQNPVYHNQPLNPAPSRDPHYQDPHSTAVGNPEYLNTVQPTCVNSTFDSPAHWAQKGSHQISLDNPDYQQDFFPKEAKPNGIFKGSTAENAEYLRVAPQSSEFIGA

[6] = tested on: NCI-H1975; experiment: Induction of apoptosis in human NCI-H1975 cells assessed as viable cells at 2 uM incubated for 24 hrs by annexin V-FITC and propidium iodide based flow cytometry analysis (reference value: 93.2 %); type: functional; settings: read-out: Activity
[7] = tested on: NCI-H1975; experiment: Antimigratory activity in human NCI-H1975 cells assessed as reduction in cell migration incubated for 24 hrs by wound healing assay; type: functional, cell-based; settings: dose 0.5-1 µM
Summary of the method: (§1)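 H1975 monolayer scratched with pipette tip, washed twice with PBS, then kept in serum-free medium with test compound at 0.5 or 1.0 µM; untreated control got medium only. Wound photographed by inverted microscope after 24 h and wound area traced. Migration rate = (0 h wound area − […] wound area)/0 h wound area.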

[8] = tested on: NCI-H1975; experiment: Induction of apoptosis in human NCI-H1975 cells assessed as early apoptotic cells at 5 uM incubated for 24 hrs by annexin V-FITC and propidium iodide based flow cytometry analysis (reference value: 1.34 %); type: functional
[9] = tested on: NCI-H1975; experiment: Downregulation of carbonic anhydrase 9 in human NCI-H1975 cells incubated for 24 hrs in hypoxic condition by Western blot analysis; type: functional, cell-based
Summary of the method: (§2)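 Lysates cleared at 20 000 g, protein quantified by BCA, equal amounts run on 12% SDS-PAGE and blotted to PVDF. Probed overnight at 4 °C for CAIX and HIF-1α, chemiluminescent detection.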

[10] = tested on: A-431; experiment: cells; type: functional, cell-based; settings: Homo sapiens, A-431, 72 h
[11] = target: T1, Epidermal growth factor receptor; experiment: Inhibition of EGFR in human NCI-H1975 cells assessed as reduction in AKT phosphorylation incubated for 24 hrs by Western blot analysis; type: cell-based; settings: dose 2-5 µM
Summary of the method: (§3)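 H1975 cells exposed to 2 or 5 µM compound for 24 h under normoxia. Lysates made on ice, protein measured by BCA, equal amounts separated on 12% SDS-PAGE and moved to PVDF. Blots blocked in 5% milk/TBST, incubated overnight at 4 °C with antibodies to EGFR/p-EGFR, AKT/p-AKT and ERK/p-ERK, and developed by chemiluminescence.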

[12] = tested on: NCI-H1975; experiment: Induction of apoptosis in human NCI-H1975 cells incubated for 24 hrs by annexin V-FITC and propidium iodide based flow cytometry analysis; type: functional, cell-based; settings: dose 2-5 µM
[13] = tested on: NCI-H1975; experiment: Induction of apoptosis in human NCI-H1975 cells assessed as necrotic cells at 2 uM incubated for 24 hrs by annexin V-FITC and propidium iodide based flow cytometry analysis (reference value: 0.455 %); type: functional
[14] = tested on: NCI-H1975; experiment: Induction of cell cycle arrest in human NCI-H1975 cells assessed as S phase at 5 uM incubated for 24 hrs by propidium iodide based flow cytometry analysis (reference value: 24.50 %); type: functional
[15] = target: T1, Epidermal growth factor receptor; experiment: Inhibition of EGFR in human NCI-H1975 cells assessed as reduction in EGFR phosphorylation incubated for 24 hrs by Western blot analysis; type: cell-based; settings: dose 2-5 µM; summary of the method: as §3
[16] = tested on: A549; experiment: Cytotoxicity against human A549 cells assessed as reduction in cell viability incubated for 72 hrs under hypoxic condition by MTT assay; type: functional, cell-based; settings: A549, 72 h
Summary of the method: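 A549 cells given compound for 72 h at 37 °C in hypoxia (1% O2, 94% N2, 5% CO2). Compounds taken up in DMSO and diluted in medium, final DMSO below 0.4%. MTT then added for 4 h, formazan dissolved in DMSO, absorbance read at 570/630 nm. IC50 from three parallel experiments.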

[17] = target: Carbonic anhydrase 2 (Homo sapiens, UniProt P00918); experiment: Inhibition of human carbonic anhydrase 2 using p-nitrophenyl acetate as substrate by UV-VIS spectrophotometric analysis
[18] = tested on: NCI-H1975; experiment: Induction of apoptosis in human NCI-H1975 cells assessed as necrotic cells at 5 uM incubated for 24 hrs by annexin V-FITC and propidium iodide based flow cytometry analysis (reference value: 0.455 %); type: functional
[19] = tested on: NCI-H1975; experiment: Antiproliferative activity against human NCI-H1975 cells assessed as reduction in cell viability incubated for 72 hrs by MTT assay; type: functional, cell-based; settings: NCI-H1975, 72 h
[20] = target: T2, Carbonic anhydrase 9 (Homo sapiens, UniProt Q16790); experiment: Downregulation of carbonic anhydrase 9 in human NCI-H1975 cells assessed as reduction in HIF-1alpha incubated for 24 hrs in hypoxic condition by Western blot analysis; type: cell-based; summary of the method: as §2
[21] = tested on: NCI-H1975; experiment: Induction of cell cycle arrest in human NCI-H1975 cells incubated for 24 hrs by propidium iodide based flow cytometry analysis; type: functional; settings: dose 2-5 µM
[22] = tested on: NCI-H1975; experiment: Induction of apoptosis in human NCI-H1975 cells assessed as viable cells at 5 uM incubated for 24 hrs by annexin V-FITC and propidium iodide based flow cytometry analysis (reference value: 93.2 %); type: functional; settings: read-out: Activity
[23] = tested on: NCI-H1975; experiment: Induction of cell cycle arrest in human NCI-H1975 cells assessed as G2/M phase at 2 uM incubated for 24 hrs by propidium iodide based flow cytometry analysis (reference value: 14.74 %); type: functional
[24] = tested on: NCI-H1975; experiment: Induction of apoptosis in human NCI-H1975 cells assessed as late apoptotic cells at 2 uM incubated for 24 hrs by annexin V-FITC and propidium iodide based flow cytometry analysis (reference value: 4.98 %); type: functional
[25] = tested on: L02; experiment: cells; type: functional, cell-based; settings: Homo sapiens, L02, 72 h
[26] = tested on: NCI-H1975; experiment: Induction of apoptosis in human NCI-H1975 cells assessed as early apoptotic cells at 2 uM incubated for 24 hrs by annexin V-FITC and propidium iodide based flow cytometry analysis (reference value: 1.34 %); type: functional
[27] = tested on: NCI-H1975; experiment: Induction of cell cycle arrest in human NCI-H1975 cells assessed as G1 phase at 5 uM incubated for 24 hrs by propidium iodide based flow cytometry analysis (reference value: 60.76 %); type: functional
[28] = target: T2, Carbonic anhydrase 9
[29] = target: T1, Epidermal growth factor receptor; experiment: Inhibition of EGFR in human NCI-H1975 cells assessed as reduction in ERK phosphorylation incubated for 24 hrs by Western blot analysis; type: cell-based; settings: dose 2-5 µM; summary of the method: as §3
[30] = tested on: NCI-H1975; experiment: Induction of cell cycle arrest in human NCI-H1975 cells assessed as G2/M phase at 5 uM incubated for 24 hrs by propidium iodide based flow cytometry analysis (reference value: 14.74 %); type: functional
[31] = tested on: NCI-H1975; experiment: Cytotoxicity against human NCI-H1975 cells assessed as reduction in cell viability incubated for 72 hrs under hypoxic condition by MTT assay; type: functional, cell-based; settings: NCI-H1975, 72 h
Summary of the method: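 H1975 cells grown in medium with 10% FBS and penicillin/streptomycin under hypoxia (1% O2, 94% N2, 5% CO2) at 37 °C. Compounds dissolved in DMSO and diluted in medium, final DMSO below 0.4%. Incubated 72 h at 37 °C, then MTT (5 mg/mL) for 4 h. Formazan dissolved in DMSO and OD read at 570/630 nm. IC50 from three parallel experiments.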

[32] = target: Epidermal growth factor receptor (Homo sapiens, UniProt P00533, T790M)
Chain of Epidermal growth factor receptor (Homo sapiens, UniProt P00533, T790M) (P00533 25-1210 T790M limits assumed): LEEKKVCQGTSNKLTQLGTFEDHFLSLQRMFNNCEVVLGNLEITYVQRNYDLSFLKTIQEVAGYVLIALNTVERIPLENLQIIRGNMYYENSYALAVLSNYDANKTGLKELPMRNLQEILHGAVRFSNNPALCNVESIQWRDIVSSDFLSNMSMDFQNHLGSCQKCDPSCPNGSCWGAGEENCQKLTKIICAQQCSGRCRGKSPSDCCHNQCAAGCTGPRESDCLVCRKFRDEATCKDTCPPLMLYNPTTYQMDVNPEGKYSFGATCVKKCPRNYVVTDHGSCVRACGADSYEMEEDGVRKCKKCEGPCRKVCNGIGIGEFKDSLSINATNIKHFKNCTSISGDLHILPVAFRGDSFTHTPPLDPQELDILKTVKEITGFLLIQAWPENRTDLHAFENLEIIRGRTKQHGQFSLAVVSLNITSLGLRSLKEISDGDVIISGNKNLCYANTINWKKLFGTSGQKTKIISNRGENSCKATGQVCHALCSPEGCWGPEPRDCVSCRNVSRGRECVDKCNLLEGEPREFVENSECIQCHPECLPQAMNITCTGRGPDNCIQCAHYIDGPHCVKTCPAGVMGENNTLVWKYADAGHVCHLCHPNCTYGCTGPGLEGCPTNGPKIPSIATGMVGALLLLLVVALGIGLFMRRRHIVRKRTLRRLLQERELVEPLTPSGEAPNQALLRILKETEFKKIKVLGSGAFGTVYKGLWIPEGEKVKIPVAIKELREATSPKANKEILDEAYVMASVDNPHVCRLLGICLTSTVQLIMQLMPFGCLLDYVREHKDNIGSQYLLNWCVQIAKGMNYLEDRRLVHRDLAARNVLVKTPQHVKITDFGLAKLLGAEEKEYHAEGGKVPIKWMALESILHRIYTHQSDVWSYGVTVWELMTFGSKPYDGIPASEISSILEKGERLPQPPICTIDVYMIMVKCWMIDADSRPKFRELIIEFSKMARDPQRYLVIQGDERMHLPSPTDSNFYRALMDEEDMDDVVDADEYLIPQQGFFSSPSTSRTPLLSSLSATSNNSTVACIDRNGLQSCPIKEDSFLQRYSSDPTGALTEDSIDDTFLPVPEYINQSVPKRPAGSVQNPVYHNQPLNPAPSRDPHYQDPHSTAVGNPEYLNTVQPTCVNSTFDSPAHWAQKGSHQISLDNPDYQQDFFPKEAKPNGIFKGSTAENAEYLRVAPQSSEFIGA

[33] = tested on: NCI-H1975; experiment: Antimigratory activity in human NCI-H1975 cells assessed as cell migration at 1 uM incubated for 24 hrs by wound healing assay (reference value: 51.2 %); type: functional; summary of the method: as §1
[34] = tested on: NCI-H1975; experiment: Downregulation of carbonic anhydrase in human NCI-H1975 cells at 2 uM incubated for 24 hrs in hypoxic condition by Western blot analysis; type: functional, cell-based
Summary of the method: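 H1975 cells treated 24 h under hypoxia (1% O2, 94% N2, 5% CO2, 37 °C), with untreated cells as negative control. Lysed on ice for 30 min, spun at 20 000 g (4 °C, 10 min), protein measured by BCA. Equal protein run on 12% SDS-PAGE and moved to PVDF. Blocked in 5% milk/TBST, anti-CAIX overnight at 4 °C, peroxidase secondary 2 h, chemiluminescent detection.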

SMILES: COc1cc2ncnc(Nc3cccc(C(F)(F)F)c3)c2cc1OCCCCC(=O)Nc1ccc(S(N)(=O)=O)cc1
- Activity [1]: 14.1%
- Activity [2]: 15.58%
- Activity [3]: 36.98%
- IC50 [4]: 6540 nM
- IC50 [5]: 27 nM
- viability at 2 µM [6]: 68.4%
- Activity [7]: Dose-Dependent Effect
- Activity [8]: 26.6%
- Activity [9]: Dose-Dependent Effect
- IC50 [10]: 4040 nM
- inhibition [11]: Dose-Dependent Effect
- Activity [12]: Dose-Dependent Effect
- Activity [13]: 2.19%
- Activity [14]: 17.21%
- inhibition [15]: Dose-Dependent Effect
- IC50 [16]: 2210 nM
- IC50 [17]: 278 nM
- Activity [18]: 3.4%
- IC50 [19]: 1940 nM
- Activity [20]: Dose-Dependent Effect
- Activity [21]: Dose-Dependent Effect
- viability at 5 µM [22]: 56%
- Activity [23]: 47.44%
- Activity [24]: 7.8%
- IC50 [25]: > 40000 nM
- Activity [26]: 21.6%
- Activity [27]: 27.94%
- IC50 [28]: 115 nM
- inhibition [29]: Dose-Dependent Effect
- Activity [30]: 54.85%
- IC50 [31]: 1050 nM
- IC50 [32]: 9.2 nM
- Activity [33]: 17.9%

SMILES: CC(=O)Nc1nnc(S(N)(=O)=O)s1
- Activity [34]: Active

SMILES: C=CC(=O)Nc1cc(Nc2nccc(-c3cn(C)c4ccccc34)n2)c(OC)cc1N(C)CCN(C)C [OSIMERTINIB]
- IC50 [25]: > 40000 nM

SMILES: COc1cc2ncnc(Nc3ccc(F)c(Cl)c3)c2cc1OCCCN1CCOCC1 [GEFITINIB]
- Activity [2]: 18.76%
- Activity [3]: 47.52%
- viability at 2 µM [6]: 86.2%
- Activity [13]: 0.61%
- Activity [23]: 33.72%
- Activity [24]: 5.44%
- Activity [26]: 7.78%
